Measurements as given in ChEMBL document CHEMBL1146219, “Synthesis and evaluation of novel radioiodinated benzamides for malignant melanoma” (J Med Chem, 2007).

Legend:
Settings in all cases: in vivo
Heart [1] = assay: Biodistribution in heart of B16F0 tumor bearing C57BL/6J mouse at 0.37-0.74 MBq, iv after 1 hr; assay type: ADME, organism-based
How it was run: (§1)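 Female C57BL/6J mice (15-18 g) were given B16F0 cells subcutaneously in the left flank (0.1 mL of 3 × 10⁶ viable cells/mL in Ca²⁺/Mg²⁺-free PBS) at 6-7 weeks and used after ten days. [¹²³I]benzamide (0.37-0.74 MBq, 100 µL, saline) was injected via the tail vein. Groups of n = 5 were killed by CO₂ and cervical dislocation. Organs were weighed and γ-counted, and the carcass was counted too.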

Brain [2] = assay: Biodistribution in brain of B16F0 tumor bearing C57BL/6J mouse at 0.37-0.74 MBq, iv after 6 hrs; assay type: ADME, organism-based; how it was run: as §1
Lung [3] = assay: Biodistribution in lung of B16F0 tumor bearing C57BL/6J mouse at 0.37-0.74 MBq, iv after 24 hrs in presence of haloperidol; assay type: ADME, organism-based
How it was run: (§2)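 Haloperidol blocking in B16F0-bearing C57BL/6J mice: 1 mg/kg haloperidol was given iv 5 min before the iv [¹²³I]benzamide (0.37-0.74 MBq). Groups of n = 5 were killed at 1 or 24 h. Tissues were weighed and γ-counted as in the biodistribution study and compared with untreated controls by one-way ANOVA, with p < 0.01 taken as significant.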

Liver [4] = assay: Biodistribution in liver of B16F0 tumor bearing C57BL/6J mouse at 0.37-0.74 MBq, iv after 24 hrs; assay type: ADME, organism-based; how it was run: as §1
Brain [5] = assay: Biodistribution in brain of B16F0 tumor bearing C57BL/6J mouse at 0.37-0.74 MBq, iv after 1 hr in presence of haloperidol; assay type: ADME, organism-based
[6] = Biodistribution in melanoma of B16F0 tumor bearing C57BL/6J mouse at 0.37-0.74 MBq, iv after 6 hrs; assay type: ADME, organism-based, B16-F0
How it was run: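 Female C57BL/6J mice (15-18 g) carrying s.c. B16F0 flank tumors (0.1 mL of 3 × 10⁶ viable cells per mL in Ca²⁺/Mg²⁺-free PBS, inoculated at 6-7 weeks, used 10 days later). [¹²³I]tracer 0.37-0.74 MBq in saline, 100 µL, tail-vein i.v. Groups of n = 5 killed at 1-72 h. Organs weighed and γ-counted, carcass activity also counted, values as %ID/g.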

Liver [7] = assay: Biodistribution in liver of B16F0 tumor bearing C57BL/6J mouse at 0.37-0.74 MBq, iv after 1 hr; assay type: ADME, organism-based; how it was run: as §1
Kidney [8] = assay: Biodistribution in kidney of B16F0 tumor bearing C57BL/6J mouse at 0.37-0.74 MBq, iv after 1 hr in presence of haloperidol; assay type: ADME, organism-based; how it was run: as §2
Liver [9] = assay: Biodistribution in liver of B16F0 tumor bearing C57BL/6J mouse at 0.37-0.74 MBq, iv after 6 hrs; assay type: ADME, organism-based; how it was run: as §1
Heart [10] = assay: Biodistribution in heart of B16F0 tumor bearing C57BL/6J mouse at 0.37-0.74 MBq, iv after 6 hrs; assay type: ADME, organism-based; how it was run: as §1
Lung [11] = assay: Biodistribution in lung of B16F0 tumor bearing C57BL/6J mouse at 0.37-0.74 MBq, iv after 1 hr in presence of haloperidol; assay type: ADME, organism-based; how it was run: as §2
Liver [12] = assay: Biodistribution in liver of B16F0 tumor bearing C57BL/6J mouse at 0.37-0.74 MBq, iv after 24 hrs in presence of haloperidol; assay type: ADME, organism-based; how it was run: as §2
Kidney [13] = assay: Biodistribution in kidney of B16F0 tumor bearing C57BL/6J mouse at 0.37-0.74 MBq, iv after 24 hrs; assay type: ADME, organism-based; how it was run: as §1
Blood [14] = assay: Biodistribution in blood of B16F0 tumor bearing C57BL/6J mouse at 0.37-0.74 MBq, iv after 24 hrs; assay type: ADME, organism-based; how it was run: as §1
Lung [15] = assay: Biodistribution in lung of B16F0 tumor bearing C57BL/6J mouse at 0.37-0.74 MBq, iv after 6 hrs; assay type: ADME, organism-based; how it was run: as §1
[16] = Biodistribution in melanoma of B16F0 tumor bearing C57BL/6J mouse at 0.37-0.74 MBq, iv after 1 hr; assay type: ADME, organism-based, B16-F0; how it was run: as §1
[17] = Biodistribution in melanoma of B16F0 tumor bearing C57BL/6J mouse at 0.37-0.74 MBq, iv after 24 hrs; assay type: ADME, organism-based, B16-F0; how it was run: as §1
Kidney [18] = assay: Biodistribution in kidney of B16F0 tumor bearing C57BL/6J mouse at 0.37-0.74 MBq, iv after 6 hrs; assay type: ADME, organism-based; how it was run: as §1
Liver [19] = assay: Biodistribution in liver of B16F0 tumor bearing C57BL/6J mouse at 0.37-0.74 MBq, iv after 1 hr in presence of haloperidol; assay type: ADME, organism-based; how it was run: as §2
Lung [20] = assay: Biodistribution in lung of B16F0 tumor bearing C57BL/6J mouse at 0.37-0.74 MBq, iv after 24 hrs; assay type: ADME, organism-based; how it was run: as §1
Blood [21] = assay: Biodistribution in blood of B16F0 tumor bearing C57BL/6J mouse at 0.37-0.74 MBq, iv after 6 hrs; assay type: ADME, organism-based; how it was run: as §1
Brain [22] = assay: Biodistribution in brain of B16F0 tumor bearing C57BL/6J mouse at 0.37-0.74 MBq, iv after 24 hrs; assay type: ADME, organism-based; how it was run: as §1
Blood [23] = assay: Biodistribution in blood of B16F0 tumor bearing C57BL/6J mouse at 0.37-0.74 MBq, iv after 24 hrs in presence of haloperidol; assay type: ADME, organism-based
Blood [24] = assay: Biodistribution in blood of B16F0 tumor bearing C57BL/6J mouse at 0.37-0.74 MBq, iv after 1 hr in presence of haloperidol; assay type: ADME, organism-based
[25] = Biodistribution in tumor of B16F0 tumor bearing C57BL/6J mouse at 0.37-0.74 MBq, iv after 1 hr in presence of haloperidol; assay type: ADME, organism-based, B16-F0
How it was run: (§3)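 B16F0 tumor-bearing C57BL/6J mice, groups of n = 5, given haloperidol 1 mg/kg i.v. 5 min before the i.v. [¹²³I]tracer (0.37-0.74 MBq). Killed at 1 or 24 h. Tissues γ-counted as for biodistribution and compared with untreated controls by one-way ANOVA, significance p < 0.01.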

Brain [26] = assay: Biodistribution in brain of B16F0 tumor bearing C57BL/6J mouse at 0.37-0.74 MBq, iv after 24 hrs in presence of haloperidol; assay type: ADME, organism-based
Kidney [27] = assay: Biodistribution in kidney of B16F0 tumor bearing C57BL/6J mouse at 0.37-0.74 MBq, iv after 24 hrs in presence of haloperidol; assay type: ADME, organism-based; how it was run: as §2
[28] = Biodistribution in eye of B16F0 tumor bearing C57BL/6J mouse at 0.37-0.74 MBq, iv after 1 hr in presence of haloperidol; assay type: ADME, organism-based; how it was run: as §2
Lung [29] = assay: Biodistribution in lung of B16F0 tumor bearing C57BL/6J mouse at 0.37-0.74 MBq, iv after 1 hr; assay type: ADME, organism-based; how it was run: as §1
Blood [30] = assay: Biodistribution in blood of B16F0 tumor bearing C57BL/6J mouse at 0.37-0.74 MBq, iv after 1 hr; assay type: ADME, organism-based; how it was run: as §1
[31] = Biodistribution in eye of B16F0 tumor bearing C57BL/6J mouse at 0.37-0.74 MBq, iv after 24 hrs in presence of haloperidol; assay type: ADME, organism-based; how it was run: as §2
[32] = Biodistribution in tumor of B16F0 tumor bearing C57BL/6J mouse at 0.37-0.74 MBq, iv after 24 hrs in presence of haloperidol; assay type: ADME, organism-based, B16-F0; how it was run: as §3
Heart [33] = assay: Biodistribution in heart of B16F0 tumor bearing C57BL/6J mouse at 0.37-0.74 MBq, iv after 24 hrs; assay type: ADME, organism-based; how it was run: as §1
Kidney [34] = assay: Biodistribution in kidney of B16F0 tumor bearing C57BL/6J mouse at 0.37-0.74 MBq, iv after 1 hr; assay type: ADME, organism-based; how it was run: as §1
Brain [35] = assay: Biodistribution in brain of B16F0 tumor bearing C57BL/6J mouse at 0.37-0.74 MBq, iv after 1 hr; assay type: ADME, organism-based; how it was run: as §1

Compound: O=C(NC1CCN(CCF)CC1)c1ccc(I)cc1
- Drug uptake (Heart [1]): 3 % ID/g
- Drug uptake (Brain [2]): 0.48 % ID/g
- Drug uptake (Lung [3]): 0.14 % ID/g
- Drug uptake (Liver [4]): 0.29 % ID/g
- Drug uptake (Brain [5]): 1.61 % ID/g
- Drug uptake [6]: 12.5 % ID/g
- Drug uptake (Liver [7]): 19.2 % ID/g
- Drug uptake (Kidney [8]): 7.3 % ID/g
- Drug uptake (Liver [9]): 3.8 % ID/g
- Drug uptake (Heart [10]): 0.93 % ID/g
- Drug uptake (Lung [11]): 9.7 % ID/g
- Drug uptake (Liver [12]): 0.12 % ID/g
- Drug uptake (Kidney [13]): 0.22 % ID/g
- Drug uptake (Blood [14]): 0.04 % ID/g
- Drug uptake (Lung [15]): 6.4 % ID/g
- Drug uptake [16]: 10.9 % ID/g
- Drug uptake [17]: 5.5 % ID/g
- Drug uptake (Kidney [18]): 3.4 % ID/g
- Drug uptake (Liver [19]): 10.1 % ID/g
- Drug uptake (Lung [20]): 0.33 % ID/g
- Drug uptake (Blood [21]): 0.34 % ID/g
- Drug uptake (Brain [22]): 0.09 % ID/g
- Drug uptake (Blood [23]): 0.03 % ID/g
- Drug uptake (Blood [24]): 1.46 % ID/g
- Drug uptake [25]: 10.5 % ID/g
- Drug uptake (Brain [26]): 0.06 % ID/g
- Drug uptake (Kidney [27]): 0.1 % ID/g
- Drug uptake [28]: 34.8 % ID/g
- Drug uptake (Lung [29]): 10.8 % ID/g
- Drug uptake (Blood [30]): 1 % ID/g
- Drug uptake [31]: 24.6 % ID/g
- Drug uptake [32]: 3.3 % ID/g
- Drug uptake (Heart [33]): 0.09 % ID/g
- Drug uptake (Kidney [34]): 8.7 % ID/g
- Drug uptake (Brain [35]): 3.1 % ID/g
